ChEMBL document CHEMBL4406923, “New Potent DOT1L Inhibitors for in Vivo Evaluation in Mouse” (ACS Med Chem Lett, 2019)
The source made the active and inactive calls. The rule behind the calls is not given here.

Columns and labels:
MV4-11 [1] = experiment: Antitumor activity against human MV4-11 cells xenografted in sc dosed C57BL/6 mouse assessed as reduction in tumor growth at => MTD; format: functional, organism-based
[2] = molecular target: T1, Histone-lysine N-methyltransferase, H3 lysine-79 specific (Homo sapiens, UniProt Q8TEK3); experiment: Inhibition of 0.5 nM DOT1L (2 to 416 residues) (unknown origin) using biotinylated nucleosome as substrate and [3H]SAM as co-factor preincubated for 30 mins followed by substrate and cofactor addition and measured after 90 mins by scintillation proximity assay
Target sequence in this assay (Q8TEK3 whole entry, the tested form may be a part): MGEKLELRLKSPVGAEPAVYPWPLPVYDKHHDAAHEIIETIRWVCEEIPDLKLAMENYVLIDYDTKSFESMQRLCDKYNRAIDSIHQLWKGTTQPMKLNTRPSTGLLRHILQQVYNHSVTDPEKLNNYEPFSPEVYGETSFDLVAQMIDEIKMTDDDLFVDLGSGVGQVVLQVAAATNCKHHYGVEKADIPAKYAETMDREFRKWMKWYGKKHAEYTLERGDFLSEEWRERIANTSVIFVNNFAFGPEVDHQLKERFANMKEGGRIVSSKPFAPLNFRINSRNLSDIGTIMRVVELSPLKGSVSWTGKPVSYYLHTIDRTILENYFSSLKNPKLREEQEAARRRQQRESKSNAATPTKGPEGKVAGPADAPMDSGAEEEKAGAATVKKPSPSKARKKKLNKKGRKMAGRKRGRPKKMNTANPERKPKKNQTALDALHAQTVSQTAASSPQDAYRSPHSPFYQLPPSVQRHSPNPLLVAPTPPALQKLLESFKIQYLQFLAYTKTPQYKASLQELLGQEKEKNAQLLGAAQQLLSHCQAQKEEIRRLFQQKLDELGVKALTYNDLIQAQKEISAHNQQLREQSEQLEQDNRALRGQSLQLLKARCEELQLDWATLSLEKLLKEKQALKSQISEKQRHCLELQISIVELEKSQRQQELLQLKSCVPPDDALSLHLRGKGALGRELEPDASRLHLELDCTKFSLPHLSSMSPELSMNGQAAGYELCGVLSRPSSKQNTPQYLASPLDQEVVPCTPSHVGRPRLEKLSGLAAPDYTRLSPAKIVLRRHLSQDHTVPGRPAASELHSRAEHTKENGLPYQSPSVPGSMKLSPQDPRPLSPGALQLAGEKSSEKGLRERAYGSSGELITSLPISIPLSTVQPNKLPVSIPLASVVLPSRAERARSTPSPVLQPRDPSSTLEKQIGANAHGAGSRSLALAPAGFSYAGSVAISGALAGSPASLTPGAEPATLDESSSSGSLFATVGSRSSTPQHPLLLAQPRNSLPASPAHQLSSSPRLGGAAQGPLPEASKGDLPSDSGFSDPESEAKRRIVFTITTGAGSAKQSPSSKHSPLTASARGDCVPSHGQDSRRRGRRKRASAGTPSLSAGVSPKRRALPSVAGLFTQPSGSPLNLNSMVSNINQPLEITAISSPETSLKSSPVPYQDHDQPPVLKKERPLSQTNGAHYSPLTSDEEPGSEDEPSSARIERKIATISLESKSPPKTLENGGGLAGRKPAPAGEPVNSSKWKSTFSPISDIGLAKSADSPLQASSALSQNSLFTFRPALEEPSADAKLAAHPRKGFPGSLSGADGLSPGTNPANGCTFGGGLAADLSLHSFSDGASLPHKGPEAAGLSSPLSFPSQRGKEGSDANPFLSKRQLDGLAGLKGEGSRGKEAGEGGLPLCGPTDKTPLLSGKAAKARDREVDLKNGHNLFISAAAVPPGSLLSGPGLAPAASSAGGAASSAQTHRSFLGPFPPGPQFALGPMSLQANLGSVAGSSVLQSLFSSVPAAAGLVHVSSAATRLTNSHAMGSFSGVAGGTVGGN

[3] = Intrinsic clearance in rat liver microsomes; format: ADME, Microsome; conditions: read-out: CLH
[4] = Drug uptake in C57BL/6 mouse at 50 mg/kg, sc administered twice daily for 7 days; format: ADME, organism-based; conditions: in vivo, 168 h
[5] = Toxicity in NOD-SCID mouse xenografted with human MV4-11 cells assessed as change in body weight at 75 mg/kg, sc administered bid for 20 days; conditions: in vivo, 480 h
Mus musculus [6] = experiment: In vivo inhibition of DOT1L in NOD-SCID mouse xenografted with human MV4-11 cells assessed as reduction in H3K79 dimethylation at 75 mg/kg, sc administered twice daily for 20 days
Mus musculus [7] = experiment: In vivo inhibition of DOT1L in NOD-SCID mouse xenografted with human MV4-11 cells assessed as reduction in HOXA9 gene expression at 75 mg/kg, sc administered qd for 20 days by qPCR analysis; conditions: MV4-11, sc, 480 h
[8] = Toxicity in NOD-SCID mouse xenografted with human MV4-11 cells assessed as change in body weight at 75 mg/kg, sc administered qd for 20 days; conditions: in vivo, 480 h
MV4-11 [9] = experiment: Antitumor activity against human MV4-11 cells xenografted in NOD-SCID mouse assessed as tumor growth inhibition at 75 mg/kg, sc administered bid for 20 days; conditions: MV4-11, sc, 480 h, read-out: TGI
Mus musculus [10] = experiment: In vivo inhibition of DOT1L in NOD-SCID mouse xenografted with human MV4-11 cells assessed as reduction in H3K79 dimethylation at 75 mg/kg, sc administered once daily for 20 days by ELISA
MV4-11 [11] = experiment: Antitumor activity against human MV4-11 cells xenografted in NOD-SCID mouse assessed as tumor growth inhibition at 75 mg/kg, sc qd administered for 20 days
[12] = molecular target: T1, Histone-lysine N-methyltransferase, H3 lysine-79 specific; experiment: Inhibition of DOT1L in human MOLM13 cells assessed as reduction in HOXA9 gene expression incubated for 72 hrs by bright-glo luciferase reporter gene assay; format: cell-based
Target sequence in this assay (Q8TEK3 whole entry, looked up, the tested form may be a part): as the sequence (Q8TEK3 whole entry, the tested form may be a part) above

[13] = Lipophilicity, log D of the compound at pH 7.4; format: physicochemical; conditions: buffer
Mus musculus [14] = experiment: In vivo inhibition of DOT1L in NOD-SCID mouse xenografted with human MV4-11 cells assessed as reduction in MEIS1 gene expression at 75 mg/kg, sc administered bid for 20 days by qPCR analysis; conditions: MV4-11, sc, 480 h
Mus musculus [15] = experiment: In vivo inhibition of DOT1L in NOD-SCID mouse xenografted with human MV4-11 cells assessed as reduction in HOXA9 gene expression at 75 mg/kg, sc administered bid for 20 days by qPCR analysis; conditions: MV4-11, sc, 480 h
Mus musculus [16] = experiment: In vivo inhibition of DOT1L in NOD-SCID mouse xenografted with human MV4-11 cells assessed as reduction in H3K79 dimethylation at 75 mg/kg, sc administered bid for 20 days
[17] = molecular target: T1, Histone-lysine N-methyltransferase, H3 lysine-79 specific; experiment: Inhibition of DOT1L in human HeLa cells assessed as reduction in H3K79 dimethylation measured after 72 hrs by ELISA; format: cell-based
Target sequence in this assay (Q8TEK3 whole entry, looked up, the tested form may be a part): as the sequence (Q8TEK3 whole entry, the tested form may be a part) above

Mus musculus [18] = experiment: In vivo inhibition of DOT1L in NOD-SCID mouse xenografted with human MV4-11 cells assessed as reduction in MEIS1 gene expression at 75 mg/kg, sc administered qd for 20 days by qPCR analysis; conditions: MV4-11, sc, 480 h
[19] = molecular target: T1, Histone-lysine N-methyltransferase, H3 lysine-79 specific; experiment: Inhibition of 0.05 nM DOT1L (2 to 416 residues) (unknown origin) using biotinylated nucleosome as substrate and [3H]SAM as co-factor preincubated for 30 mins followed by substrate and cofactor addition and measured after 180 mins by scintillation proximity assay
Target sequence in this assay (Q8TEK3 whole entry, the tested form may be a part): as above

Cytochrome P450 3A4 = Cytochrome P450 3A4 (Homo sapiens, UniProt P08684); experiment: Induction of CYP3A4 in human hepatocytes; format: ADME, cell-based
[20] = Cmax in C57BL/6 mouse at 100 mg/kg, po administered as single dose; format: ADME, organism-based; design: dose 100 mg/kg, route oral; conditions: in vivo
[21] = AUC (0 to 12 hrs) in C57BL/6 mouse at 100 mg/kg, po administered as single dose; format: ADME, organism-based; design: dose 100 mg/kg, time < 12 hr, route oral; conditions: in vivo
[22] = AUC (0 to 12 hrs) in C57BL/6 mouse at 100 mg/kg, po bid for 20 days; format: ADME, organism-based; design: dose 100 mg/kg, time < 12 hr, route oral; conditions: in vivo
[23] = Induction of CYP3A4 in rat hepatocytes; format: ADME, cell-based
[24] = Cmax in C57BL/6 mouse at 100 mg/kg, po bid for 20 days; format: ADME, organism-based; design: dose 100 mg/kg, route oral; conditions: in vivo
Mus musculus [25] = experiment: In vivo inhibition of DOT1L in C57BL/6 mouse xenografted with human MV4-11 cells assessed as reduction in H3K79 dimethylation at 200 mg/kg, administered twice daily for 23 days by ELISA relative to control; format: functional; conditions: 552 h
[26] = Oral bioavailability in C57BL/6 mouse at 3 mg/kg measured upto 24 hrs by LC-MS/MS analysis; format: ADME, organism-based; conditions: in vivo
[27] = Oral bioavailability in Sprague-Dawley Crl:CD(SD) rat at 3 mg/kg measured upto 24 hrs by LC-MS/MS analysis; format: ADME, organism-based; conditions: in vivo
Mus musculus [28] = experiment: In vivo inhibition of DOT1L in C57BL/6 mouse xenografted with human MV4-11 cells assessed as reduction in HOXA9 gene expression at 200 mg/kg, administered twice daily for 23 days by qPCR analysis; format: functional, organism-based
MV4-11 [29] = experiment: Antitumor activity against human MV4-11 cells xenografted in C57BL/6 mouse assessed as tumor growth inhibition at 200 mg/kg, administered twice daily for 23 days; format: functional, organism-based
Method in brief: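 Mice bearing subcutaneous MV4-11 xenografts were treated for 23 days at 200 mg/kg twice daily. Tumor growth inhibition was assessed against control.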

Mus musculus [30] = experiment: In vivo inhibition of DOT1L in C57BL/6 mouse xenografted with human MV4-11 cells assessed as reduction in MEIS1 gene expression at 200 mg/kg, administered twice daily for 23 days by qPCR analysis; format: functional, organism-based

Sequence of Cytochrome P450 3A4 (P08684 whole entry): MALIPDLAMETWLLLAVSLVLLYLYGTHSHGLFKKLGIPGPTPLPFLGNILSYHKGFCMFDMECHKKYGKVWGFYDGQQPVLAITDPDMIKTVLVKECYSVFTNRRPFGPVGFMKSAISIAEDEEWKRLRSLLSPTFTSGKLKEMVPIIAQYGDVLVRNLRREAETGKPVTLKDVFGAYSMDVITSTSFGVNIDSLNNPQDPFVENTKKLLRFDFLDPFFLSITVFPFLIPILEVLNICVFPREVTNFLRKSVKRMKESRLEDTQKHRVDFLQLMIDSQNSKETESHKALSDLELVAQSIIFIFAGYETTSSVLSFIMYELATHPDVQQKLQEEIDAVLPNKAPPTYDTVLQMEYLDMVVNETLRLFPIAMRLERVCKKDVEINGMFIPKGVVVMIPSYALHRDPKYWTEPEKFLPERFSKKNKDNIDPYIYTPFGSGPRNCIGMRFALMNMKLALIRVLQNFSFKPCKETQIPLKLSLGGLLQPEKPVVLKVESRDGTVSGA

**Q.** Which Activity (MV4-11 [1]) does the source give for `CC(C)N(C[C@H]1O[C@@H](n2cnc3c(N)ncnc32)[C@H](O)[C@@H]1O)[C@H]1C[C@@H](CCc2nc3cc(C(C)(C)C)ccc3[nH]2)C1` here?
**A.** inactive

**Q.** What does the source list for `CS(=O)(=O)c1ccc(N[C@@H](c2cccc(Cl)c2)c2ccccn2)c(Nc2ncccn2)c1`?
**A.** IC50 [2]: 270 nM; microsomal CLint [3]: 553 µL/min/mg

**Q.** With `COc1nc(N)nc(Nc2cc(S(N)(=O)=O)ccc2N[C@@H](c2cccc3c2OC(F)(F)O3)c2ncccc2Cl)n1` as the compound, how does the Drug uptake [4] read?
**A.** Active

**Q.** And the Activity [5]?
**A.** Non-Toxic

**Q.** And the inhibition (Mus musculus [6])?
**A.** Active

**Q.** What about the inhibition in vivo at 75 mg/kg (Mus musculus [7]) of the same compound?
**A.** 25%

**Q.** What about the Activity [8] of the same compound?
**A.** Non-Toxic

**Q.** And the inhibition in vivo at 75 mg/kg (MV4-11 [9])?
**A.** 73%

**Q.** And the inhibition (Mus musculus [10])?
**A.** Active

**Q.** And the TGI (MV4-11 [11])?
**A.** inactive

**Q.** What about the ED50 [12] of the same compound?
**A.** 30 nM

**Q.** And the logD [13]?
**A.** 3.5

**Q.** And the inhibition in vivo at 75 mg/kg (Mus musculus [14])?
**A.** 74%

**Q.** And the inhibition in vivo at 75 mg/kg (Mus musculus [15])?
**A.** 53%

**Q.** What about the inhibition (Mus musculus [16]) of the same compound?
**A.** Active

**Q.** What about the ED50 [17] of the same compound?
**A.** 2.9 nM

**Q.** What about the inhibition in vivo at 75 mg/kg (Mus musculus [18]) of the same compound?
**A.** 53%

**Q.** And the IC50 [19]?
**A.** 0.17 nM

**Q.** Which results are given for `COc1nc(Nc2cc(S(C)(=O)=O)ccc2N[C@@H](c2cccc3c2OC(F)(F)O3)c2ncccc2Cl)nc(OC)n1`?
**A.** ED50 [12]: 170 nM; ED50 [17]: 12 nM; IC50 [19]: 0.19 nM

**Q.** With `CS(=O)(=O)c1ccc(NC(c2cccc(Cl)c2)c2ccccn2)c([N+](=O)[O-])c1` (racemic) as the compound, how does the IC50 [2] read?
**A.** 4600 nM

**Q.** With `CS(=O)(=O)c1ccc(N[C@@H](c2cccc(Cl)c2F)c2ncccc2F)c(Nc2ncccn2)c1` as the compound, how does the IC50 [2] read?
**A.** 16 nM

**Q.** What does the source list for `COc1nc(Nc2cc(S(C)(=O)=O)ccc2N[C@@H](c2cccc(Cl)c2F)c2ncccc2F)nc(OC)n1`?
**A.** Activity (Cytochrome P450 3A4): Active; Cmax [20]: 24 µM; ED50 [17]: 43 nM; AUC(0-t) at 12 h [21]: 216 µM·h; AUC at 12 h [22]: 47 µM·h; Activity [23]: Active; Cmax [24]: 12 µM; IC50 [19]: 0.59 nM

**Q.** For `CS(=O)(=O)c1ccc(N[C@H](c2ccccn2)c2cccc(Cl)c2F)c(Nc2nccc(C(N)=O)n2)c1`, which inhibition in vivo at 200 mg/kg (Mus musculus [25]) is on record?
**A.** 50%

**Q.** What about the bioavailability [26] of the same compound?
**A.** 26%

**Q.** And the bioavailability [27]?
**A.** 36%

**Q.** What about the inhibition (Mus musculus [28]) of the same compound?
**A.** inactive

**Q.** What about the ED50 [12] of the same compound?
**A.** 4500 nM

**Q.** What about the IC50 [2] of the same compound?
**A.** 3.9 nM

**Q.** And the ED50 [17]?
**A.** 300 nM

**Q.** What about the TGI (MV4-11 [29]) of the same compound?
**A.** inactive

**Q.** And the IC50 [19]?
**A.** 2.1 nM

**Q.** What about the inhibition (Mus musculus [30]) of the same compound?
**A.** inactive

**Q.** With `CS(=O)(=O)c1ccc(N[C@H](c2cccc(Cl)c2)c2ccccn2)c(Nc2ncccn2)c1` as the compound, how does the IC50 [2] read?
**A.** 22800 nM

**Q.** Which IC50 [2] does the source give for `CS(=O)(=O)c1ccc(N[C@H](c2ccccn2)c2cccc(Cl)c2F)c(Nc2ncccn2)c1` here?
**A.** 97 nM

**Q.** What about the microsomal CLint [3] of the same compound?
**A.** 50 µL/min/mg

**Q.** With `NS(=O)(=O)c1ccc(NC(c2ccccc2)c2ccccc2)c([N+](=O)[O-])c1` as the compound, how does the IC50 [2] read?
**A.** 8500 nM
